# pEC50, pIC50: −log10 of the molar value.
# Experiments:
# [1] = tested on: Plasmodium falciparum; assay: Antiplasmodial activity chloroquine-sensitive Plasmodium falciparum 3D7 infected in human A+ erythrocytes assessed as inhibition of [3H]-hypoxanthine incorporation after 24 hrs by scintillation counting; assay type: functional, organism-based
# [2] = tested on: Plasmodium falciparum; assay: Antiplasmodial activity chloroquine-resistant Plasmodium falciparum K1 infected in human A+ erythrocytes assessed as inhibition of [3H]-hypoxanthine incorporation after 24 hrs by scintillation counting; assay type: functional, organism-based
# [3] = tested on: Plasmodium falciparum; assay: Resistant factor, ratio of IC50 for chloroquine-resistant Plasmodium falciparum K1 to IC50 for chloroquine-sensitive Plasmodium falciparum 3D7; assay type: functional
# Procedure, shortened: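 Resistance factor computed as IC50 against K1 divided by IC50 against 3D7, both from the [3H]hypoxanthine incorporation assay.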
# [4] = tested on: MDCK; assay: Cytotoxicity against MDCK cells assessed as cell viability by colorimetric formazan-based MTS assay; design: species or system Canis lupus familiaris; settings: dog, mdck
# Procedure, shortened: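 Cytotoxicity on MDCK cells; 50% cytotoxic concentration from cell viability measured by colorimetric formazan-based MTS assay.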
# [5] = Cytotoxicity against MDCK cells assessed as minimum compound concentration required to causes microscopically detectable alteration of normal cell morphology; assay type: cell-based, Canis lupus familiaris; settings: dog
# Procedure, shortened: (§1)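 Confluent, non-proliferating cell cultures were exposed to the compounds. The endpoint was the minimum concentration producing a microscopically detectable alteration of normal cell morphology.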
# [6] = Selectivity index, ratio of CC50 for MDCK cells to IC50 for chloroquine-resistant Plasmodium falciparum K1; assay type: functional
# Procedure, shortened: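 Selectivity index computed as MTS-based CC50 on MDCK cells divided by IC50 against P. falciparum K1.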
# [7] = Cytotoxicity against african green monkey Vero cells assessed as minimum compound concentration required to causes microscopically detectable alteration of normal cell morphology; assay type: cell-based; settings: chlorocebus sabaeus; procedure, shortened: as §1
# [8] = tested on: Human respirovirus 3; assay: Antiviral activity against Parainfluenza-3 virus infected in african green monkey Vero cells assessed as inhibition of virus-induced cytopathogenicity after 4 days; assay type: functional, organism-based; settings: Human respirovirus 3, Vero, 96 h
# Procedure, shortened: (§2)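 Confluent HEL, Vero or HeLa monolayers were inoculated with 100 CCID50 of virus in the presence of varying concentrations of compound. Cytopathicity was scored when it reached completion in untreated, virus-infected control cultures.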
# [9] = tested on: Mammalian orthoreovirus 1; assay: Antiviral activity against Reovirus-1 infected in african green monkey Vero cells assessed as inhibition of virus-induced cytopathogenicity after 4 days; assay type: functional, organism-based; settings: Mammalian orthoreovirus 1, Vero, 96 h; procedure, shortened: as §2
# [10] = tested on: Sindbis virus; assay: Antiviral activity against Sindbis virus infected in african green monkey Vero cells assessed as inhibition of virus-induced cytopathogenicity after 4 days; assay type: functional, organism-based; settings: 96 h; procedure, shortened: as §2
# [11] = tested on: Coxsackievirus B4; assay: Antiviral activity against Coxsackie virus B4 infected in african green monkey Vero cells assessed as inhibition of virus-induced cytopathogenicity after 4 days; assay type: functional, organism-based; settings: Enterovirus B, 96 h; procedure, shortened: as §2
# [12] = tested on: Punta Toro virus; assay: Antiviral activity against Punta Toro virus infected in african green monkey Vero cells assessed as inhibition of virus-induced cytopathogenicity after 4 days; assay type: functional, organism-based; settings: 96 h; procedure, shortened: as §2
# [13] = tested on: Human alphaherpesvirus 1; assay: Antiviral activity against HSV1 KOS infected in HEL cells assessed as inhibition of virus-induced cytopathogenicity after 4 days; assay type: functional, organism-based; settings: Human alphaherpesvirus 1, KOS, 96 h
# Procedure, shortened: (§3)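 Confluent HEL or HeLa monolayers infected with 100 CCID50 of virus in the presence of varying compound concentrations.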
# [14] = tested on: Human alphaherpesvirus 2; assay: Antiviral activity against HSV2 G infected in HEL cells assessed as inhibition of virus-induced cytopathogenicity after 4 days; assay type: functional, organism-based; settings: Human alphaherpesvirus 2, strain G, 96 h; procedure, shortened: as §2
# [15] = tested on: Vesicular stomatitis virus; assay: Antiviral activity against Vesicular stomatitis virus infected in HEL cells assessed as inhibition of virus-induced cytopathogenicity after 4 days; assay type: functional, organism-based; settings: 96 h; procedure, shortened: as §3
# [16] = tested on: Human alphaherpesvirus 1; assay: Antiviral activity against thymidine kinase-deficient acyclovir-resistant HSV1 KOS infected in HEL cells assessed as inhibition of virus-induced cytopathogenicity after 4 days; assay type: functional, organism-based; settings: Human alphaherpesvirus 1, KOS, 96 h; procedure, shortened: as §3
# [17] = Cytotoxicity against human HEL cells assessed as minimum compound concentration required to causes microscopically detectable alteration of normal cell morphology; assay type: cell-based; procedure, shortened: as §1
# [18] = Cytotoxicity against human HeLa cells assessed as minimum compound concentration required to causes microscopically detectable alteration of normal cell morphology; assay type: cell-based; procedure, shortened: as §1
# [19] = tested on: Vesicular stomatitis virus; assay: Antiviral activity against Vesicular stomatitis virus infected in HeLa cells assessed as inhibition of virus-induced cytopathogenicity after 4 days; assay type: functional, organism-based; settings: 96 h; procedure, shortened: as §3
# [20] = tested on: Coxsackievirus B4; assay: Antiviral activity against Coxsackie virus B4 infected in human HeLa cells assessed as inhibition of virus-induced cytopathogenicity after 4 days; assay type: functional, organism-based; settings: Enterovirus B, 96 h; procedure, shortened: as §2
# [21] = tested on: Respiratory syncytial virus; assay: Antiviral activity against Respiratory syncytial virus infected in human HeLa cells assessed as inhibition of virus-induced cytopathogenicity after 4 days; assay type: functional, organism-based; settings: 96 h; procedure, shortened: as §2
# [22] = tested on: Influenza A virus; assay: Antiviral activity against Influenza A virus H1N1 infected in MDCK cells assessed as reduction visual scoring of virus-induced cytopathogenicity after 4 days; assay type: functional, organism-based; settings: 96 h
# Procedure, shortened: (§4)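 MDCK monolayers infected with 100 CCID50 of influenza A (H1N1 or H3N2) or influenza B, with varying compound concentrations. Cytopathicity read when untreated infected controls reached complete CPE.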
# [23] = tested on: Influenza A virus; assay: Antiviral activity against Influenza A virus H3N2 infected in MDCK cells assessed as reduction visual scoring of virus-induced cytopathogenicity after 4 days; assay type: functional, organism-based; settings: 96 h; procedure, shortened: as §4
# [24] = tested on: Influenza B virus; assay: Antiviral activity against Influenza B virus infected in MDCK cells assessed as reduction visual scoring of virus-induced cytopathogenicity after 4 days; assay type: functional, organism-based; settings: 96 h; procedure, shortened: as §4
# [25] = tested on: Influenza A virus; assay: Antiviral activity against Influenza A virus H1N1 infected in MDCK cells assessed as inhibition of virus-induced cytopathogenicity after 4 days by colorimetric formazan-based MTS assay; assay type: functional, organism-based; settings: 96 h
# [26] = tested on: Influenza A virus; assay: Antiviral activity against Influenza A virus H3N2 infected in MDCK cells assessed as inhibition of virus-induced cytopathogenicity after 4 days by colorimetric formazan-based MTS assay; assay type: functional, organism-based; settings: 96 h
# [27] = tested on: Influenza B virus; assay: Antiviral activity against Influenza B virus infected in MDCK cells assessed as inhibition of virus-induced cytopathogenicity after 4 days by colorimetric formazan-based MTS assay; assay type: functional, organism-based; settings: 96 h
# [28] = tested on: Human betaherpesvirus 5; assay: Antiviral activity against Cytomegalovirus AD-169 infected in HEL cells assessed as inhibition of virus plaque formation after 4 days; assay type: functional, organism-based; settings: Human betaherpesvirus 5, AD169, HEL, 96 h
# [29] = tested on: Human betaherpesvirus 5; assay: Antiviral activity against Human cytomegalovirus Davis infected in HEL cells assessed as inhibition of virus plaque formation after 4 days; assay type: functional, organism-based; settings: Human betaherpesvirus 5, Davis, 96 h
# [30] = tested on: HeLa; assay: Cytotoxicity against human HeLa cells assessed as cell viability by colorimetric formazan-based MTS assay
# [31] = tested on: Human alphaherpesvirus 3; assay: Antiviral activity against […] expressing thymidine kinase infected in HEL cells assessed as reduction of virus plaque formation after 4 days; assay type: functional, cell-based; settings: Human alphaherpesvirus 3, strain Oka vaccine, 96 h
# [32] = tested on: Human alphaherpesvirus 3; assay: Antiviral activity against thymidine kinase-deficient […] infected in HEL cells assessed as reduction of virus plaque formation after 4 days; assay type: functional, organism-based; settings: Human alphaherpesvirus 3, 07-1, HEL, 96 h
# [33] = Cytotoxicity against cat CRFK cells assessed as cell viability by colorimetric formazan-based MTS assay; design: species or system Felis catus; settings: crfk
# [34] = tested on: Feline infectious peritonitis virus; assay: Antiviral activity against FIPV infected in cat CRFK cells assessed as inhibition of virus-induced cytopathic effect after 4 days by colorimetric formazan-based MTS assay; assay type: functional, cell-based; settings: Alphacoronavirus 1, CRFK, 96 h
# [35] = tested on: Felid alphaherpesvirus 1; assay: Antiviral activity against Feline herpesvirus infected in cat CRFK cells assessed as inhibition of virus-induced cytopathic effect after 4 days by colorimetric formazan-based MTS assay; assay type: functional, organism-based; settings: Felid alphaherpesvirus 1, CRFK, 96 h
# [36] = tested on: Human immunodeficiency virus 1; assay: Antiviral activity against HIV1 infected in human CEM cells assessed as inhibition of virus-induced cytopathic effect after 4 days; assay type: functional, organism-based; settings: Human immunodeficiency virus 1, CCRF-CEM, 96 h
# Procedure, shortened: (§5)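 CEM T-lymphocytes (~3 × 10^5 cells/ml) were infected with HIV-1 IIIB or HIV-2 ROD at ~100 CCID50, then immediately plated with a range of compound concentrations. Giant cell formation was scored microscopically after 4 days at 37 °C. Cytostatic activity was tested in parallel in uninfected CEM cells.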
# [37] = tested on: Human immunodeficiency virus 2; assay: Antiviral activity against HIV2 infected in human CEM cells assessed as inhibition of virus-induced cytopathic effect after 4 days; assay type: functional, organism-based; settings: Human immunodeficiency virus 2, CCRF-CEM, 96 h; procedure, shortened: as §5
# [38] = Inhibition of beta-hematin formation assessed as Ferriprotoporphyrin IX biomineralisation at 1 mg/ml after 24 hrs; assay type: functional
# Procedure, shortened: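 Hemin chloride (0.5 mg/ml in DMSO) mixed with 0.5 M sodium acetate buffer pH 4.4 and drug or solvent control, incubated 37 °C for 24 h. Pellet washed with DMSO to remove unreacted hemin, dissolved in 0.1 N NaOH, absorbance read at 405 nm; percent inhibition relative to control. Highest concentration tested 1 mg/ml.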
Compound,pIC50 [1],pIC50 [2],Ratio IC50 [3],CC50 [4],MCC [5],Ratio CC50/IC50 [6],MCC [7],pEC50 [8],pEC50 [9],pEC50 [10],pEC50 [11],pEC50 [12],pEC50 [13],pEC50 [14],pEC50 [15],pEC50 [16],MCC [17],MCC [18],pEC50 [19],pEC50 [20],also measured
CCOC(=O)c1c(C)nc(NCCNc2ccnc3cc(Cl)ccc23)nc1-c1ccccc1,7.66,6.86,6.43,1.4 µM,800 nM,10.04,20 µM,< 5.40,< 5.40,< 5.40,< 5.40,< 5.40,< 5.40,< 5.40,< 5.40,< 5.40,20 µM,20 µM,< 5.40,< 5.40,pEC50 [21]: < 5.40; pEC50 [22]: < 6.80; pEC50 [23]: < 6.80; pEC50 [24]: < 6.80; pEC50 [25]: < 6.80; pEC50 [26]: < 6.80; pEC50 [27]: < 6.80; pEC50 [28]: < 5.40; pEC50 [29]: < 5.40; CC50 [30]: 7.9 µM; pEC50 [31]: < 5.40; pEC50 [32]: < 4.70; CC50 [33]: 7.3 µM; pEC50 [34]: < 5.40; pEC50 [35]: < 5.40; pEC50 [36]: < 5.70; pEC50 [37]: < 5.70; inhibition [38]: 96%
Cc1nc(NCCCNc2ccnc3cc(Cl)ccc23)nc(-c2cccc([N+](=O)[O-])c2)c1C(=O)OC(C)C,6.22,6.64,0.385,0.5 µM,800 nM,2.1,100 µM,< 4.70,< 4.70,< 4.70,< 4.70,< 4.70,< 5.40,< 5.40,< 5.40,< 5.40,20 µM,20 µM,< 5.40,< 5.40,pEC50 [21]: < 5.40; pEC50 [22]: < 6.80; pEC50 [23]: < 6.80; pEC50 [24]: < 6.80; pEC50 [25]: < 6.80; pEC50 [26]: < 6.80; pEC50 [27]: < 6.80; pEC50 [28]: < 5.40; pEC50 [29]: < 5.40; CC50 [30]: 1.04 µM; pEC50 [31]: 5.40; pEC50 [32]: < 5.40; CC50 [33]: 7.7 µM; pEC50 [34]: < 5.40; pEC50 [35]: < 5.40; pEC50 [36]: < 5.70; pEC50 [37]: < 5.00; inhibition [38]: 79%
CCOC(=O)c1c(C)nc(NCCCNc2ccnc3cc(Cl)ccc23)nc1-c1ccccc1,6.61,7.28,0.21,0.8 µM,800 nM,15.33,100 µM,< 4.70,< 4.70,< 4.70,< 4.70,< 4.70,< 4.00,< 4.00,< 4.00,< 4.00,> 20 µM,> 100 µM,< 4.00,< 4.00,pEC50 [21]: < 4.00; pEC50 [22]: < 6.80; pEC50 [23]: < 6.80; pEC50 [24]: < 6.80; pEC50 [25]: < 6.80; pEC50 [26]: < 6.80; pEC50 [27]: < 6.80; pEC50 [28]: 5.40; pEC50 [29]: 5.40; CC50 [30]: 7.07 µM; pEC50 [31]: < 5.40; pEC50 [32]: < 4.70; CC50 [33]: 15.9 µM; pEC50 [34]: < 5.40; pEC50 [35]: < 5.40; pEC50 [36]: < 5.70; pEC50 [37]: < 5.70; inhibition [38]: 100%

# Reference: ChEMBL document CHEMBL2021854, “2-Aminopyrimidine based 4-aminoquinoline anti-plasmodial agents. Synthesis, biological activity, structure-activity relationship and mode of action studies” (Eur J Med Chem, 2012)
